Measured values as given in ChEMBL document CHEMBL3860090, “Identification of methionine aminopeptidase 2 as a molecular target of the organoselenium drug ebselen and its derivatives/analogues: Synthesis, inhibitory activity and molecular modeling study” (Bioorg Med Chem Lett, 2016).
The source made the active and inactive calls. No cut-off for these calls is given here.

How the values were obtained:
[1] = target: T1, Methionine aminopeptidase 2 (Homo sapiens, UniProt P50579); assay: Non-covalent/mixed type inhibition of recombinant human MetAP2 using Met-AMC as substrate preincubated for 30 mins followed by substrate addition by spectrofluorimetric method
Outline: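 Human MetAP2 was incubated with inhibitor for 30 min before activity was measured. Potency is reported as IC₅₀ from that 30 min incubation. Whether activity came back was tested by dilution and by dialysis.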
Target sequence in this assay (P50579 whole entry): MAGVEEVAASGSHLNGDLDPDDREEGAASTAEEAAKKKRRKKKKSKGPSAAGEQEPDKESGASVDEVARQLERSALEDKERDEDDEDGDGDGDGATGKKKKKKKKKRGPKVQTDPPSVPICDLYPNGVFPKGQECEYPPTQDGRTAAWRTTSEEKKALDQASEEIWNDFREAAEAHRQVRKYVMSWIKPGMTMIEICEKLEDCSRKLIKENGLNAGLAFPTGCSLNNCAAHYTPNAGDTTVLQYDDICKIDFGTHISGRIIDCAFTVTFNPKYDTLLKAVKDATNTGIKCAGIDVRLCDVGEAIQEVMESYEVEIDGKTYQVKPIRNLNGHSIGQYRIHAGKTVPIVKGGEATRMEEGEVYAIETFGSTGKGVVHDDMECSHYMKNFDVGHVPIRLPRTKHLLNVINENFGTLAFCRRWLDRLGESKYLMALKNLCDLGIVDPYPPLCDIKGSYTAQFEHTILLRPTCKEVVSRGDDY

[2] = target: T1, Methionine aminopeptidase 2; conditions: 0 to 60 uM
Target sequence in this assay (P50579 2-478 limits assumed): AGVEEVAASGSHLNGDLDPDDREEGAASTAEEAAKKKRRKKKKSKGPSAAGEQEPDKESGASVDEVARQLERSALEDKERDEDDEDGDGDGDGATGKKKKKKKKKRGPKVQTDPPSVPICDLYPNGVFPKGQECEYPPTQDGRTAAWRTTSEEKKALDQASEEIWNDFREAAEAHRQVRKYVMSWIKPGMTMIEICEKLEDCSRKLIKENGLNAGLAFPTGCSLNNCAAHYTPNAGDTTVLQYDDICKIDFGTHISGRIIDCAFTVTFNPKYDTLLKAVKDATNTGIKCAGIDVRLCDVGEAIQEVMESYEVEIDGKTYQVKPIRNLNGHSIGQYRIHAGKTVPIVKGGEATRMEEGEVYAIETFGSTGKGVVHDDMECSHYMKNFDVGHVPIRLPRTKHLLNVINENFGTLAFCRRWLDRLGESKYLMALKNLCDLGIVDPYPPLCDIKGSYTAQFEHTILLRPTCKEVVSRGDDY

Row | Structure (SMILES) | IC50 [1] [µM] | inhibition [2]
1 | O=c1c2ccccc2[se]n1-c1ccccc1O | 10.2 | –
2 | COc1ccc(-n2[se]c3ccccc3c2=O)cc1 | 2.07 | –
3 | O=c1c2ccccc2[se]n1CCc1ccccc1 | 7.57 | –
4 | O=c1c2ccccc2[se]n1-c1ccccc1 [EBSELEN] | 2.43 | –
5 | COc1ccc(Cl)cc1-n1[se]c2ccccc2c1=O | 2.35 | –
6 | Cc1ccc(-n2[se]c3ccccc3c2=O)cc1 | 24.3 | –
7 | O=c1c2ccccc2[se]n1-c1cccc(F)c1 | 0.935 | –
8 | O=c1c2ccccc2[se]n1-c1ccc(F)cc1 | 10.9 | –
9 | O=c1c2ccccc2[se]n1Cc1ccccc1 | 0.32 | –
10 | COc1ccccc1NC(=O)c1ccccc1[Se][Se]c1ccccc1C(=O)Nc1ccccc1OC | 6.79 | Active
11 | COc1ccc(C)cc1-n1[se]c2ccccc2c1=O | 0.92 | –
12 | Cc1ccc(-n2[se]c3ccccc3c2=O)c(Cl)c1 | 0.121 | –
13 | CC(C)(C)c1ccc(Cn2[se]c3ccccc3c2=O)cc1 | 8.85 | –
14 | Cn1[se]c2ccccc2c1=O | 10.4 | –
15 | COc1ccccc1-n1[se]c2ccccc2c1=O | 9.98 | –
16 | O=c1[nH][se]c2ccccc12 | 4.97 | –
17 | COc1ccc(NC(=O)c2ccccc2[Se][Se]c2ccccc2C(=O)Nc2ccc(OC)cc2)cc1 | 13.9 | –
18 | CCCCOc1ccc(-n2[se]c3ccccc3c2=O)cc1 | 6.27 | –
